{
  "source": "paper PMC5152947",
  "about": "(Journal of molecular structure, 2016)",
  "key": {"[1]": {"tested_on": "supercoiled pBR322 plasmid DNA", "assay": "Chemical nuclease activity, agarose gel electrophoresis", "assay_type": "biochemical", "settings": "50 and 100 μM, 1 h, 37 °C", "in_short": "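Supercoiled pBR322 (0.1 mg/mL) was incubated 1 h with complex in Tris buffer (50 mM Tris, 18 mM NaCl, pH 8.2), in the dark or under UV exposure, aerobic. Loading buffer quench, then 1% agarose gel in TBE (pH 8.2) at 70 V for 1 h. Gels stained with ethidium bromide ([…], 30 min), imaged under UV, and scored for nicked Form II.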"}, "[2]": {"tested_on": "CCD-18Co (human colon fibroblasts)", "assay": "Cytotoxicity assay", "assay_type": "cell-based", "settings": "read-out: IC50 CCD-18Co"}, "[3]": {"target": "human serum albumin (HSA) (Homo sapiens, UniProt P02768)", "sequence (P02768 25-609)": "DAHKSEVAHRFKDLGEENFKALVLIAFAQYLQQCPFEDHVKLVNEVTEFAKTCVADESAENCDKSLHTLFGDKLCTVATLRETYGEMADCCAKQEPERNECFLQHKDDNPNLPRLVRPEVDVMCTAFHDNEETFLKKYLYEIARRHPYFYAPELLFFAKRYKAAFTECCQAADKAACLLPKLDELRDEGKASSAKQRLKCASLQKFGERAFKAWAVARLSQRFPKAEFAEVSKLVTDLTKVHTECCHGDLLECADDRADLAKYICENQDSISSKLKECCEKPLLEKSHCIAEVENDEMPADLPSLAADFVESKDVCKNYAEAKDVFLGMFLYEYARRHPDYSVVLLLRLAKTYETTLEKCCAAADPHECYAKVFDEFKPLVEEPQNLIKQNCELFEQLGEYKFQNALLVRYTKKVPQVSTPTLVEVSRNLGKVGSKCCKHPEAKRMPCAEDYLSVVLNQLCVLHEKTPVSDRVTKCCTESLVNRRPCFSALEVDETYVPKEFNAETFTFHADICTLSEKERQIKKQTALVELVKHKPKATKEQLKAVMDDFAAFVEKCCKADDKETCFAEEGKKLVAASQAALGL", "assay": "Fluorescence quenching titration of human serum albumin", "assay_type": "binding", "settings": "for static quenching constant KS: combined quenching analysis"}, "[4]": {"tested_on": "HCT-116 (human colon carcinoma) cells", "assay": "Cytotoxicity assay", "assay_type": "cell-based", "settings": "for TI (therapeutic index) = (IC50)CCD-18Co/(IC50)cancer cells, HCT-116: 72 h; for IC50: read-out: IC50 HCT-116"}, "[5]": {"tested_on": "Caco-2 (human epithelial colorectal adenocarcinoma) cells", "assay": "Cytotoxicity assay", "settings": "for TI (therapeutic index) = (IC50)CCD-18Co/(IC50)cancer cells, Caco-2: 72 h; for IC50: read-out: IC50 Caco-2"}},
  "note": "Values joined by “and” are separate entries in the source; they are usually repeats but may differ in a detail not shown here. Equal entries are not always repeated. Where two headings read alike, the source gives them in different places.",
  "data": [
    {"compound": "Ga(PhATSC)3·H2O [Complex 3]", "values": [
      {"measurement": "cleavage of pBR322 DNA", "setting": "[1]", "result": "both the Form II and Form III (linear DNA) being present"},
      {"measurement": "IC50", "setting": "[2]; 24 h incubation, normal cells", "result": "80.9 ± 2.6", "unit": "µM"},
      {"measurement": "IC50", "setting": "[2]; 48 h incubation, normal cells", "result": "59.2 ± 2.6", "unit": "µM"},
      {"measurement": "IC50", "setting": "[2]; 72 h incubation, normal cells", "result": "42.9 ± 1.3", "unit": "µM"},
      {"measurement": "Modified Stern-Volmer K", "setting": "[3]; 298 K", "result": 302000, "unit": "M⁻¹"},
      {"measurement": "Modified Stern-Volmer f (fraction of fluorophore initially accessible)", "setting": "[3]; 298 K", "result": 0.93},
      {"measurement": "Scatchard K", "setting": "[3]; 298 K", "result": 26300, "unit": "M⁻¹"},
      {"measurement": "Scatchard n (number of binding sites)", "setting": "[3]; 298 K", "result": 0.96},
      {"measurement": "static quenching constant KS", "setting": "[3]; 298 K", "result": 20400, "unit": "M⁻¹"},
      {"measurement": "Modified Stern-Volmer K", "setting": "[3]; 303 K", "result": 231000, "unit": "M⁻¹"},
      {"measurement": "Modified Stern-Volmer f (fraction of fluorophore initially accessible)", "setting": "[3]; 303 K", "result": 1.1},
      {"measurement": "Scatchard K", "setting": "[3]; 303 K", "result": 20800, "unit": "M⁻¹"},
      {"measurement": "Scatchard n (number of binding sites)", "setting": "[3]; 303 K", "result": 1.1},
      {"measurement": "static quenching constant KS", "setting": "[3]; 303 K", "result": 33500, "unit": "M⁻¹"},
      {"measurement": "Modified Stern-Volmer K", "setting": "[3]; 308 K", "result": 325000, "unit": "M⁻¹"},
      {"measurement": "Modified Stern-Volmer f (fraction of fluorophore initially accessible)", "setting": "[3]; 308 K", "result": 1.0},
      {"measurement": "Scatchard K", "setting": "[3]; 308 K", "result": 28800, "unit": "M⁻¹"},
      {"measurement": "Scatchard n (number of binding sites)", "setting": "[3]; 308 K", "result": 1.1},
      {"measurement": "TI (therapeutic index) = (IC50)CCD-18Co/(IC50)cancer cells, HCT-116", "setting": "[4]", "result": 1.33},
      {"measurement": "IC50", "setting": "[4]; 24 h incubation", "result": "79 ± 1.1", "unit": "µM"},
      {"measurement": "IC50", "setting": "[4]; 48 h incubation", "result": "56 ± 1.7", "unit": "µM"},
      {"measurement": "IC50", "setting": "[4]; 72 h incubation", "result": "32.1 ± 2.4", "unit": "µM"},
      {"measurement": "TI (therapeutic index) = (IC50)CCD-18Co/(IC50)cancer cells, Caco-2", "setting": "[5]", "result": 0.97},
      {"measurement": "IC50", "setting": "[5]; 24 h incubation", "result": "78.7 ± 5.3", "unit": "µM"},
      {"measurement": "IC50", "setting": "[5]; 48 h incubation", "result": "58 ± 1.5", "unit": "µM"},
      {"measurement": "IC50", "setting": "[5]; 72 h incubation", "result": "44.1 ± 3.6", "unit": "µM"}
    ]},
    {"compound": "Ga(EtATSC)3·0.25C2H5OH [Complex 2]", "values": [
      {"measurement": "cleavage of pBR322 DNA", "setting": "[1]", "result": "cleavage of the DNA occurred"},
      {"measurement": "IC50", "setting": "[2]; 24 h incubation, normal cells", "result": "78.6 ± 2.1", "unit": "µM"},
      {"measurement": "IC50", "setting": "[2]; 48 h incubation, normal cells", "result": "60.6 ± 2", "unit": "µM"},
      {"measurement": "IC50", "setting": "[2]; 72 h incubation, normal cells", "result": "59.5 ± 2.5", "unit": "µM"},
      {"measurement": "Modified Stern-Volmer K", "setting": "[3]; 298 K", "result": 308000, "unit": "M⁻¹"},
      {"measurement": "Modified Stern-Volmer f (fraction of fluorophore initially accessible)", "setting": "[3]; 298 K", "result": 1.1},
      {"measurement": "Scatchard K", "setting": "[3]; 298 K", "result": 29700, "unit": "M⁻¹"},
      {"measurement": "Scatchard n (number of binding sites)", "setting": "[3]; 298 K", "result": 1.1},
      {"measurement": "Modified Stern-Volmer K", "setting": "[3]; 303 K", "result": 169000, "unit": "M⁻¹"},
      {"measurement": "Modified Stern-Volmer f (fraction of fluorophore initially accessible)", "setting": "[3]; 303 K", "result": 1.3},
      {"measurement": "Scatchard K", "setting": "[3]; 303 K", "result": 17600, "unit": "M⁻¹"},
      {"measurement": "Scatchard n (number of binding sites)", "setting": "[3]; 303 K", "result": 1.1},
      {"measurement": "TI (therapeutic index) = (IC50)CCD-18Co/(IC50)cancer cells, HCT-116", "setting": "[4]", "result": 1.98},
      {"measurement": "IC50", "setting": "[4]; 24 h incubation", "result": "49.9 ± 2.5", "unit": "µM"},
      {"measurement": "IC50", "setting": "[4]; 48 h incubation", "result": "43.6 ± 2.1", "unit": "µM"},
      {"measurement": "IC50", "setting": "[4]; 72 h incubation", "result": "30.1 ± 1.1", "unit": "µM"},
      {"measurement": "TI (therapeutic index) = (IC50)CCD-18Co/(IC50)cancer cells, Caco-2", "setting": "[5]", "result": "5 and 5.14"},
      {"measurement": "IC50", "setting": "[5]; 24 h incubation", "result": "23.1 ± 2.1", "unit": "µM"},
      {"measurement": "IC50", "setting": "[5]; 48 h incubation", "result": "18.7 ± 1.7", "unit": "µM"},
      {"measurement": "IC50", "setting": "[5]; 72 h incubation", "result": "11.6 ± 1.1", "unit": "µM"}
    ]},
    {"compound": "COc1cc([C@@H]2c3cc4c(cc3[C@@H](O[C@@H]3O[C@@H]5CO[C@@H](C)O[C@H]5[C@H](O)[C@H]3O)[C@H]3COC(=O)[C@H]23)OCO4)cc(OC)c1O", "note": "[Etoposide, reference compound]", "values": [
      {"measurement": "IC50", "setting": "[2]; Homo sapiens, CCD-18Co, 24 h", "result": "51.2 ± 1.1", "unit": "µM"},
      {"measurement": "IC50", "setting": "[2]; Homo sapiens, CCD-18Co, 48 h", "result": "48.7 ± 3.1", "unit": "µM"},
      {"measurement": "IC50", "setting": "[2]; Homo sapiens, CCD-18Co, 72 h", "result": "43.9 ± 1.8", "unit": "µM"},
      {"measurement": "TI (therapeutic index) = (IC50)CCD-18Co/(IC50)cancer cells, HCT-116", "setting": "[4]", "result": 3.07},
      {"measurement": "IC50", "setting": "[4]; Homo sapiens, HCT-116, 24 h", "result": "28.9 ± 2", "unit": "µM"},
      {"measurement": "IC50", "setting": "[4]; Homo sapiens, HCT-116, 48 h", "result": "26.9 ± 1.5", "unit": "µM"},
      {"measurement": "IC50", "setting": "[4]; Homo sapiens, HCT-116, 72 h", "result": "14.3 ± 1.4", "unit": "µM"},
      {"measurement": "TI (therapeutic index) = (IC50)CCD-18Co/(IC50)cancer cells, Caco-2", "setting": "[5]", "result": 2.71},
      {"measurement": "IC50", "setting": "[5]; Homo sapiens, Caco-2, 24 h", "result": "23 ± 0.9", "unit": "µM"},
      {"measurement": "IC50", "setting": "[5]; Homo sapiens, Caco-2, 48 h", "result": "18.9 ± 1.6", "unit": "µM"},
      {"measurement": "IC50", "setting": "[5]; Homo sapiens, Caco-2, 72 h", "result": "16.2 ± 1.7", "unit": "µM"}
    ]}
  ]
}
